Read-outs that look alike come from different tables or passages of the source.
Experiments:
six CRC tumor cell lines = assay: MTS cell proliferation assay, panel of six CRC cell lines; type: cell-based; settings: 72 h, read-out: IC50 values, range over the six CRC cell lines
How it was run: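 Six CRC lines, each in its own medium (Leibovitz's, McCoy's 5A, MEM or RPMI) with 10% FBS and penicillin-streptomycin. Seeded at 5000 cells/well, then exposed 72 h to test compound over 0.04–10 μM or 0.001–10 μM depending on compound. Viability by colorimetric MTS; IC50 from curve fitting.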

CRC240 PDX tumors = assay: CRC240 PDX xenograft tumor growth; type: in vivo, NOD/SCID mice; settings: vs vehicle, n = 3
How it was run: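 CRC240 PDX tissue washed and minced in PBS at 150 mg/ml, 200 μl implanted in NOD/SCID flanks. At about 100 mm3, mice randomized and dosed orally once daily for 11 days with test compound suspended at […] in 10% 1-methyl-2-pyrrolidinone/90% PEG300, or vehicle. Tumor size and body weight on days 0, 4, 8, 11; mean ± SEM, n = 3; two-tailed Student's t test vs vehicle.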

pAMPK in CCD841Co cells = assay: Phospho-AMPK levels by Western blot; type: cell-based; settings: whole cell lysate, vs DMSO control
How it was run: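 CCD841Co cells grown in MEM with 1 mM pyruvate, non-essential amino acids, 10% FBS. Plated at 0.27 million/well on poly-D-lysine-coated 12-well plates and attached overnight. Medium replaced with test compound or DMSO diluted in DMEM with 2 mM pyruvate and 2 mM L-glutamine. Lysed in Laemmli buffer; immunoblotted for phospho-AMPK (Thr172) and total AMPK, β-actin loading control.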

CCD841Co colonic cells = assay: Oxygen consumption rate, Seahorse XFp analyzer; type: cell-based; settings: 1 μM, vs DMSO control media
How it was run: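 CCD841Co cells seeded at 8000 cells/well in XFp miniplates and attached overnight (37 °C, 5% CO2). Basal OCR recorded, then 1 μM test compound or DMSO in media added. Mito Stress Test followed with sequential 1 μM oligomycin, 1 μM FCCP, and 0.5 μM rotenone plus antimycin A. Mean ± SD, n = 2.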

HCT116 cells = settings: 0.5 and 1.5 μM; cited from earlier work
[1] = Niclosamide 200 mg/kg oral, mice, plasma, non-compartmental, cited from earlier work
[2] = Body weight in CRC240 PDX xenograft study; type: in vivo; settings: DK419 1 mg/kg orally daily for 11 days, tumor-bearing NOD/SCID mice
[3] = Plasma pharmacokinetics after oral dose; type: in vivo, NOD/SCID mice; settings: DK419 1 mg/kg oral, mice
How it was run: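 Test compound at 0.2 mg/mL in 10% N-methylpyrrolidinone/90% PEG300, single oral 1 mg/kg to NOD/SCID mice (n = 4). Serial tail-vein blood into heparin, pre-dose to 72 h. Plasma extracted with ethyl acetate plus an internal standard analog, then LC/MS/MS; calibration range 2.4 (LLOQ) to 1000 ng/mL. Parameters from compartmental (first-order absorption/elimination) and non-compartmental analysis.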

IC50 (six CRC tumor cell lines) | time for which plasma levels were sustained [3] | AUCinf ([3]; plasma, compartmental) | AUCinf/DOSE ([3]; plasma, compartmental) | CL/F ([3]; plasma, compartmental) | Vd/F ([3]; plasma, compartmental) | AUCinf ([3]; plasma, non-compartmental) | AUCinf/DOSE ([3]; plasma, non-compartmental) | CL/F ([3]; plasma, non-compartmental) | Vd/F (Vz) ([3]; plasma, non-compartmental) | AUC0-LAST ([3]; plasma, non-compartmental, 0–72 h) | SMILES | growth of CRC240 PDX tumors (tumor volume) (CRC240 PDX tumors; Niclosamide 72 mg/kg orally daily for 11 days) | pAMPK levels by Western blot (pAMPK in CCD841Co cells) | oxygen consumption rate (CCD841Co colonic cells) | oxygen consumption rate (HCT116 cells) | AUC0-LAST ([1]; 0–24 h) | AUCinf [1] | growth of CRC240 PDX tumors (tumor volume) (CRC240 PDX tumors; DK419 1 mg/kg orally daily for 11 days) | body weight [2]
110 to 2390 nM | – | – | – | – | – | – | – | – | – | – | O=C(Nc1ccc([N+](=O)[O-])cc1Cl)c1cc(Cl)ccc1O [Niclosamide, reference compound] | inhibited tumor growth | increased pAMPK levels versus control | increases the oxygen consumption rate | caused oxygen consumption rate to increase | 1.01 ( 0–24 h) h μg/mL (per kg BW) | 1020 ng·h/mL (per kg BW) | – | –
70 to 360 nM | more than 24 hours | 16300 ng·h/mL (per kg BW) | 16.3 µg·h/mL (per mg) | 0.06 L/h (per kg BW) | 0.98 L (per kg BW) | 16900 ng·h/mL (per kg BW) | 16.9 µg·h/mL (per mg) | 0.06 L/h (per kg BW) | 0.80 (Vz) L (per kg BW) | 16.8 ( 0–72 h) h μg/mL (per kg BW) | O=C(Nc1ccc(C(F)(F)F)cc1)c1cc(Cl)cc2nc(C(F)(F)F)[nH]c12 [DK419, 6-chloro-2-(trifluoromethyl)-N-(4-(trifluoromethyl)phenyl)-1H-benzo[d]imidazole-4-carboxamide] | – | increased the levels of pAMPK | increases the rate of oxygen consumption | – | – | – | inhibited the growth of CRC240 PDX tumors compared to vehicle control | Neither DK419 nor Niclosamide produced a change in body weight

— article PMC6688896 (Bioorganic & medicinal chemistry, 2018)
